Compounds with a hit are over-represented: about 2.5% of the library has one in this group of screens.
HCV NS3 hel inh: inhibitors of Hepatitis C virus NS3 helicase | NS3 helicase DNA unwinding, Cy5 molecular beacon fluorescence | inhibition, % at 10.9 µM | actives 0.56% (n = 290,000) | AID 1800;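 active means inhibition above the mean of all tested compounds plus 3 SD, set per campaign, cut at about 35% in these data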;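 further: 0% = DMSO wells and 100% = thioflavine S control wells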
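Material: hepatitis C virus NS3 helicase domain fragment enzyme; measured by: Cy5 fluorescence, 0 and 60 min reads; control set: DMSO and thioflavine S; incubation: 60 min unwinding reaction at 25 °C after ATP addition; read-out basis: % inhibition from 60/0 min fluorescence ratio, DMSO 0%, thioflavine S 100%; repeats: singlicate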
DSG3 Ab inh: blocks pemphigus antibody binding to human desmoglein-3 | P32926 | DSG3-coupled beads, scFv-anti-DSG3-GFP binding, flow cytometry; hits give low values | binding (percent of control), % at 10 µM | actives 0.48% (n = 310,000);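 active means binding more than 3 SD below its plate's average and above zero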;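 further: hits lower antibody fragment binding to DSG3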
MBD2 inh: inhibitors of human MBD2 binding to methylated oligonucleotide; Q9UBB5; TR-FRET; inhibition, % at 4.4 µM; actives 0.31% (n = 370,000); AID 686964; in the data active means inhibition above about 13%
SUMO1 PPI mod: modulators of human SUMO1-mediated protein-protein interactions. P63165. SUMO1 binding to a labelled peptide, TR-FRET, 1 h. inhibition, % at 20 µM. actives 0.33% (n = 360,000). AID 602429
DNMT1 inh: blocks human DNA methyltransferase DNMT1 | P26358 | DNMT1 molecular beacon, Hinp1I cleavage, fluorescence | inhibition (reported as % activation of signal), % at 10 µM | actives 0.83% (n = 360,000); in the data active means inhibition above about 50%
UHRF1 MBD2 ctr: blocks human UHRF1 binding to methylated DNA; UHRF1 binding to methylated oligo, TR-FRET; AID 687016; Q96T88; inhibition, % at 4.4 µM; actives 0.75% (n = 370,000); in the data active means inhibition above about 21%;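 further: UHRF1 SRA domain binding a hemimethylated CpG hairpin DNA probe; 0% = median of test compound wells and 100% = reference inhibitor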
NS3 hel confirm: confirmation of Hepatitis C virus NS3 helicase inhibitors; shares compounds with HCV NS3 hel inh; NS3 helicase DNA unwinding, Cy5 molecular beacon fluorescence; inhibition, % at 10.9 µM; actives 31% (n = 1,600);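 active means inhibition above the mean of all tested compounds plus 3 SD, cutoff set per campaign, cut at about 36% in these data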
DNA FID counter: intercalator displacement, NS3 helicase counter-screen | shares compounds with HCV NS3 hel inh | DNA fluorescent intercalator displacement, fluorescence | inhibition, % at 7.9 µM | actives 4% (n = 1,600) | AID 1945;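 further: 0% = vehicle and 100% = reference compound; higher means more displacement of ethidium bromide from the DNA hairpin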
FID counter DR: displaces fluorescent intercalator from DNA, HCV helicase counter-screen. shares compounds with HCV NS3 hel inh. fluorescent intercalator displacement from DNA, fluorescence. IC50, µM. 120 tested, under 10 active; call rule not given here
* = called active by the depositor; . = no result shown; ! = not active in a repeat. Unless noted, no stated cut-off is given here; in the data, active means inhibition above about 37%; inactive means the rest.

SMILES | HCV NS3 hel inh | DSG3 Ab inh | MBD2 inh | SUMO1 PPI mod | DNMT1 inh | UHRF1 MBD2 ctr | NS3 hel confirm | DNA FID counter | others
Cc1cc(N2C(=O)C(O)=C(C(=O)c3ccc(C)o3)C2c2cccc(Oc3ccccc3)c2)no1 (stereo not drawn) | 62.7* | 112.6 | 0.8 | -5.6 | -0.3 | 2.1 | 172.8* | -22.0 | FID counter DR=>79.4
C=CCn1c(SCC(=O)NCC2CCCO2)nc2scc(-c3ccccc3)c2c1=O (stereo not drawn) | -1.2 | 112.7 | -2.9 | 4.2 | 0.7 | -1.6 | . | .
Cc1ccc(-n2sc3ccccc3c2=O)cc1S(=O)(=O)N1CCCCC1 | 46.8* | 12.3* | 8.8 | 17.5 | 5.9 | 16.5 | 21.5 | -29.3
CCOC(=O)N1CCN(S(=O)(=O)c2ccc(C)c(C(=O)NC3CCCCC3)c2)CC1 | 5.2 | 102.9 | -1.4 | 5.7 | 1.3 | 0.0 | . | .
O=C(c1ccccc1)N1CCN(C(=O)c2nn3c(C(F)(F)F)cc(-c4ccco4)nc3c2Br)CC1 | 47.3* | 97.1 | -1.5 | -5.6 | -5.8 | 2.7 | -22.8 | -42.6
CCOc1cccc(CNn2cnnc2)c1OCc1ccccc1Cl | -2.7 | 100.0 | 2.2 | -0.2 | -0.4 | -1.1 | . | .
O=C(O)c1cccc(-n2c(/C=C/c3ccccc3)nc3ccccc3c2=O)c1 | 52.6* | 103.9 | -5.1 | -11.2 | 1.9 | -2.6 | 53.3* | -22.9 | FID counter DR=>79.4
O=C(Nc1ccccc1NC(=O)c1c(F)c(F)c(F)c(F)c1F)c1c(F)c(F)c(F)c(F)c1F | -4.3 | 104.1 | 3.4 | 3.1 | 1.6 | 0.5 | . | .
O=C(O)/C(=C\c1ccco1)NC(=O)c1cccc2ccccc12 | 53.2* | 106.1 | 12.7 | 1.2 | 42.9 | 21.5* | -7.5 | 0.8
CCC(=O)c1ccccc1OCCN1C(=O)NC(C)(C)C1=O | -6.6 | 107.0 | -2.0 | -0.4 | 2.9 | 7.1 | . | .
CCOC(=O)CC(=O)CSc1nc(N)c(C#N)c(-c2ccc(F)cc2)c1C#N | 56.8* | 106.3 | 3.9 | -12.0 | -0.2 | -5.0 | -2.6 | 4.7
NC(=S)N/N=C\c1c(OCc2ccccc2Cl)ccc2ccccc12 | 36.3* | 104.2 | -1.2 | -4.9 | 4.5 | -0.5 | 12.4 | -21.0
COc1cc(C(=O)OCC(=O)c2c[nH]c3ccccc23)ccc1OCC(=O)N1CCOCC1 | -12.8 | 130.9 | -1.6 | 6.1 | -7.9 | 3.9 | . | .
Cc1occc1-c1nnc(SCC(=O)N2CCCc3ccccc32)n1Cc1ccco1 | 45.2* | 104.6 | 4.4 | 1.4 | 2.1 | 21.8* | -6.6 | -15.4
CCOc1ccc(OCC)c2sc(C)nc12 | -0.9 | . | -0.6 | 1.7 | 1.1 | 2.4 | . | .
CCN(CC)S(=O)(=O)c1cccc(C(=O)N/N=C/c2ccc(O)c(O)c2O)c1 | 45.1* | . | 2.9 | 10.3 | -15.2 | -7.7 | 76.4* | 16.3 | FID counter DR=>79.4
CC(C)CCN(C(=O)Cc1ccc(Cl)c(Cl)c1)c1c(N)n(Cc2ccccc2)c(=O)[nH]c1=O | 1.0 | . | -3.0 | 5.2 | 8.8 | -2.0 | . | .
N#CC1=C(c2ccc(-c3ccccc3)cc2)COC1=O | 26.6 | 110.0 | -1.6 | -6.5 | -6.3 | -3.2 | . | .
CN(C)c1ccc(/C=C2\CCC/C(=C\c3ccccc3)C2=O)cc1 | 0.3 | 165.1 | -2.3 | -21.5 | 11.1 | -3.4 | . | .
CN(C)c1ccc(N=C/C=C2/N(C)c3ccccc3C2(C)C)cc1 | 36.2* | 132.9 | -7.7 | -43.1 | -9.5 | -7.4 | -13.1 | 42.0*
CC1(c2nnnn2Cc2ccccc2)CCC(=O)N1CCc1c[nH]c2ccccc12 (stereo not drawn) | . | . | 1.8 | 3.7 | . | 2.6 | . | .
CC1CC(C)CN(CCCNC(=O)CCC(=O)N2CCOc3ccccc32)C1 (stereo not drawn) | -5.2 | 99.0 | -3.0 | -3.3 | 4.5 | -3.9 | . | .
CC(C)CSc1oc(-c2ccco2)nc1S(=O)(=O)c1ccccc1 | 40.1* | 97.5 | -4.5 | -6.5 | -4.7 | 4.7 | -22.6 | -27.1
C=CCn1c(SCCCC)nc(O)cc1=O | 39.9*! | 103.4 | -3.7 | 5.0 | 0.6 | 11.4 | -3.6 | -10.1
Cc1ccc(S(=O)(=O)N2CCCCC2)cc1NC(=O)C1=NN(c2ccccc2)C(=O)CC1 | . | 94.4 | 1.3 | -0.3 | -4.7 | 0.0 | . | .
CCOC(=O)Cc1csc(N/N=C\c2ccc(N(C)C)cc2)n1 | 49.8* | 91.9 | -4.4 | -11.0 | -16.1 | -2.9 | -15.9 | 2.0

Screening results: PubChem, several laboratories
